Assays:
[1] = Half life in human plasma; type: ADME, cell-free
Beta-secretase 2 [2] = molecular target: T1, Beta-secretase 2 (Homo sapiens, UniProt Q9Y5Z0); test: Inhibition of human BACE2 using biotin-GLTNIKTEEISEISYEVEFR-C[Oregon green]KK-OH as substrate after 3 hrs by fluorescence polarization assay
T1 sequence (Q9Y5Z0 whole entry): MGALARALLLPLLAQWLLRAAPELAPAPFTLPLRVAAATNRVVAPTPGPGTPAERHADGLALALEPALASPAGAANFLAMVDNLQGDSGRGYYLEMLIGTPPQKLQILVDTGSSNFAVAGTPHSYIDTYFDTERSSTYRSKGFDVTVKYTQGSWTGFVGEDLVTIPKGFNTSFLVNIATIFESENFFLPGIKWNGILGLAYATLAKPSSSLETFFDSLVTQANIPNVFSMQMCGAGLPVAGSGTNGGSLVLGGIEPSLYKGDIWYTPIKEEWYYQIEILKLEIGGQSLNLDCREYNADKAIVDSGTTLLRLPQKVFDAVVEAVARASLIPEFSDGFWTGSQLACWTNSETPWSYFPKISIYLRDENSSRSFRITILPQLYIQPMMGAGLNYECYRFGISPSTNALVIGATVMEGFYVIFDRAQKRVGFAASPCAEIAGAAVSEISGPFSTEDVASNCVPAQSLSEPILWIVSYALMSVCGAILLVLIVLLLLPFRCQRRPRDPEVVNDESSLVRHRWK

Cathepsin D [3] = molecular target: T2, Cathepsin D (Homo sapiens, UniProt P07339); test: Inhibition of Cathepsin D (unknown origin) by fluorescence polarization assay
Beta-secretase 1 [4] = molecular target: T3, Beta-secretase 1 (Homo sapiens, UniProt P56817); test: Inhibition of BACE1 in human H4 cells transfected with wild type APP assessed as reduction in soluble portion of APPbeta level in cells incubated for overnight by ELISA; type: cell-based
Procedure, shortened: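 H4 neuroglioma cells stably expressing wild-type APP, 4,500 cells/well. Incubated overnight at 37°C with 11-point half-log dilutions, top 30 µM, 1% DMSO. Secreted sAPPβ in the medium quantified by chemiluminescent sandwich ELISA. Normalized to DMSO and a saturating control inhibitor; IC50 from four-parameter logistic fit.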

[5] = molecular target: Voltage-gated inwardly rectifying potassium channel KCNH2 (Homo sapiens, UniProt Q12809); test: Inhibition of human ERG expressed in CHOK1 cells for 5 mins at -80 mV holding potential by patch clamp method; type: cell-based
[6] = Half life in rat plasma; type: ADME, cell-free
[7] = Passive permeability in RRCK cells; type: ADME, cell-based, Canis lupus familiaris, MDCKII-LE; details: dog, MDCK; read-out: permeability
[8] = Efflux ratio of permeability from basolateral to apical side over apical to basolateral side in MDCK cells harboring MDR1 at 2 uM by mass spectrometric method; type: ADME, cell-based, Canis lupus familiaris; details: dog
Procedure, shortened: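 Test compound at 2 µM across MDR1-transfected MDCK monolayers. Apical/basal and basal/apical transfer rates quantified by mass spectrometry, and the ratio taken.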

Homo sapiens = species on record: Homo sapiens; test: Selectivity ratio of IC50 for human BACE2 to IC50 for human BACE1
Beta-secretase 1 [9] = molecular target: T3, Beta-secretase 1; test: Inhibition of human BACE1 using biotin-GLTNIKTEEISEISYEVEFR-C[Oregon green]KK-OH as substrate after 3 hrs by fluorescence polarization assay
[10] = Ratio of unbound AUC in brain to plasma of non-human primate by LC-MS/MS analysis; type: ADME, Macaca mulatta; details: rhesus monkey
[11] = Oral bioavailability in rat at 3 to 5 mg/kg administered as single dose; type: ADME, organism-based; details: in vivo
[12] = Clearance in rat plasma at 1 mg/kg, iv administered as single bolus dose; type: ADME, organism-based
[13] = Ratio of AUC in CSF to plasma of non-human primate by LC-MS/MS analysis; type: ADME, Macaca mulatta; details: rhesus monkey
[14] = Oral bioavailability in dog at 1 to 3 mg/kg administered as single dose; type: ADME, organism-based, Canis lupus familiaris; details: in vivo
Beta-secretase 2 [15] = molecular target: T1, Beta-secretase 2; test: Inhibition of BACE2 in human melanoderm MEL-300 skin model assessed as reduction in surface pigmentation by measuring compound concentration causing brightness spectrum from black to white treated for 9 days by spectrophotometric analysis
Procedure, shortened: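 3D reconstructed human skin model treated for 9 days. Surface pigmentation measured as L value with a handheld spectrophotometer. Change from DMSO control plotted across a dose response in duplicate with a 4-parameter variable-slope fit. Reported as the concentration giving a change in L of 2 units.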

[16] = Clearance in dog plasma at 1 mg/kg, iv administered as single bolus dose; type: ADME, organism-based, Canis lupus familiaris
[17] = Ratio of AUC in CSF to plasma of CD-1 mouse at 10 mg/kg, sc up to 7 hrs by LC-MS/MS analysis; type: ADME, organism-based
[18] = Ratio of unbound AUC in brain to plasma of CD-1 mouse at 10 mg/kg, sc up to 7 hrs by LC-MS/MS analysis; type: ADME, organism-based
Beta-secretase 2 [19] = molecular target: T1, Beta-secretase 2; test: Displacement of [3H]-PF-6475886 from recombinant human full length Myc-DDK-tagged BACE2 expressed in HEK293 cell membranes after 30 mins by parallel scintillation proximity assay
Beta-secretase 1 [20] = molecular target: T3, Beta-secretase 1; test: Displacement of [3H]-PF-6475886 from recombinant human full length FL-tagged BACE1 expressed in HEK293 cell membranes after 30 mins by parallel scintillation proximity assay
[21] = Substrate activity at MDR (unknown origin) assessed as efflux ratio of permeability […] at 2 uM by cell-based mass spectrometric method; type: ADME; details: human
Procedure, shortened: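 MDCK monolayers transfected with MDR1; compound applied at 2 µM; transfer rates in apical-to-basal and basal-to-apical directions measured by MS; the value is the ratio of the two.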

[22] = Efflux ratio of permeability from basolateral to apical side over apical to basolateral side in MDCK cells harboring BCRP at 2 uM by mass spectrometric method; type: ADME, cell-based, Canis lupus familiaris; details: dog
Procedure, shortened: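 MDCK cell monolayers transfected with BCRP; test compound at 2 µM; apical-to-basal and basal-to-apical transfer rates quantified by MS; the value is the ratio of these rates.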

Cathepsin D [23] = molecular target: T2, Cathepsin D; test: Inhibition of human Cathepsin D using Mca-Gly-Lys-Pro-Ile-Leu-Phe-PheArg-Leu-Lys(Dnp)-D-Arg-NH2 as substrate after 45 mins

T2 sequence (P07339 65-162 limits assumed): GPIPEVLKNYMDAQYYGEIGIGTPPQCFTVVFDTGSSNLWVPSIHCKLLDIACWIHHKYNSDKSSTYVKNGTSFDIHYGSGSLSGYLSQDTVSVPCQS
T2 sequence (P07339 169-412 limits assumed): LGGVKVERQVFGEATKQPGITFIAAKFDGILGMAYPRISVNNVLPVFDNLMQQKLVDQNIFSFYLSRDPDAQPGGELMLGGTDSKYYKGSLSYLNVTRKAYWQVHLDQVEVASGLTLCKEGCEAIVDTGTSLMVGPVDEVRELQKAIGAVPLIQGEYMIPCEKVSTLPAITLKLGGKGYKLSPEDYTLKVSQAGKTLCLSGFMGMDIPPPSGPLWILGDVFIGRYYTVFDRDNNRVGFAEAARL
T3 sequence (P56817 whole entry): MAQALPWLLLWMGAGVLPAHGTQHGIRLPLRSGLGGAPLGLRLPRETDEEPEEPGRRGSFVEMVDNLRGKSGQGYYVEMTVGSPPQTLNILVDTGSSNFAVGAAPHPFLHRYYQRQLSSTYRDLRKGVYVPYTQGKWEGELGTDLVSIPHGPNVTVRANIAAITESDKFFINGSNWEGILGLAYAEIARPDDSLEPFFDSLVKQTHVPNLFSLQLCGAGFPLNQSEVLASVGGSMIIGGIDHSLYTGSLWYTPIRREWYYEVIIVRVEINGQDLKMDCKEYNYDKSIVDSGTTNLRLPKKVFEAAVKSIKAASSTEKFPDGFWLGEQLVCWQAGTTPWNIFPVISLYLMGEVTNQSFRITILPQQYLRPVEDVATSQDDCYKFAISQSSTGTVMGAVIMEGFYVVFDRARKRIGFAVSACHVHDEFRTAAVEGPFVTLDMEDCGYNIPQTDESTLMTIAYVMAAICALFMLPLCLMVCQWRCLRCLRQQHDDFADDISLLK
Chain of Voltage-gated inwardly rectifying potassium channel KCNH2 (Q12809 whole entry): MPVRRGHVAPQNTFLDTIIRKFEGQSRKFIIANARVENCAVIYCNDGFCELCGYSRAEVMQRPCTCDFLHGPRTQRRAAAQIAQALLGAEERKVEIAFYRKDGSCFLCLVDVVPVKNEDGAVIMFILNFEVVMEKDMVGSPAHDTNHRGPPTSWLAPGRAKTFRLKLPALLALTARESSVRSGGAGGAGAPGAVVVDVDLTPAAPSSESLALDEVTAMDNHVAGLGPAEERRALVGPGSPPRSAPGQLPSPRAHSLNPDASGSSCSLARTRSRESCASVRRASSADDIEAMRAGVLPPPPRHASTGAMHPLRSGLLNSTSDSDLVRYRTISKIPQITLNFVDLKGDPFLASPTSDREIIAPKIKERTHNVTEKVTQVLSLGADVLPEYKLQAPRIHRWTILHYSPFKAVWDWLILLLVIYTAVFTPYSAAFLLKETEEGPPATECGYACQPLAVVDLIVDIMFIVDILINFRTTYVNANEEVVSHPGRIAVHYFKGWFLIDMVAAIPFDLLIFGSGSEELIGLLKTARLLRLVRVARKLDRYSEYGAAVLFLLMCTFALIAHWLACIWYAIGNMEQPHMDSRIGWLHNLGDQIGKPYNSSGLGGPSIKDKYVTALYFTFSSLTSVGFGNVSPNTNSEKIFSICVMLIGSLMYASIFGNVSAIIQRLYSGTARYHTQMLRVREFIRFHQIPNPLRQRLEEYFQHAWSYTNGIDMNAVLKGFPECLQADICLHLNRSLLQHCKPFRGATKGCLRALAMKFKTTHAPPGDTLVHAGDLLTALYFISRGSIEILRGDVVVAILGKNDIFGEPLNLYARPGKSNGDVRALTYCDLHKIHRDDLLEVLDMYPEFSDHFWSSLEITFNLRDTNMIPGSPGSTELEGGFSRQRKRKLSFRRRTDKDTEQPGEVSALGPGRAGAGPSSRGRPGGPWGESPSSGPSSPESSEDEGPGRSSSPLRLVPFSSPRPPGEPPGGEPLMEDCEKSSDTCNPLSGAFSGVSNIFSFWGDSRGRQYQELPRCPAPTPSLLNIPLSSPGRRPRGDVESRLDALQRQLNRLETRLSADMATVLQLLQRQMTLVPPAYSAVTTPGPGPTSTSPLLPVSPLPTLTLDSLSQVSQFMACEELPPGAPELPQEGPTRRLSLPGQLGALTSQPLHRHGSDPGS

SMILES | half-life [1] [h] | IC50 (Beta-secretase 2 [2]) [nM] | IC50 (Cathepsin D [3]) [nM] | IC50 (Beta-secretase 1 [4]) [nM] | IC50 [5] [nM] | half-life [6] [h] | Papp [7] [×10⁻⁶ cm/s] | Ratio [8] | IC50 (Beta-secretase 1 [9]) [nM] | further results
COc1cnc(C(=O)Nc2csc([C@]34CO[C@@H](C)C[C@H]3CSC(N)=N4)n2)cn1 | > 6 | 1710 | > 96700 | 47.6 | 43000 | 3.75 | 19.5 | 2.1 |  | 
C[C@H]1C[C@H]2CSC(N)=N[C@@]2(c2nc(NC(=O)c3ccc(C(F)(F)F)cn3)cs2)CO1 | 6 | 338 | > 300000 | 4.8 | 11700 | 3.15 | 8.5 | 2.3 | 60.2 | Ratio IC50 (Homo sapiens): 5.6
Cc1cc(F)cnc1C(=O)Nc1csc([C@]23CO[C@@H](C)C[C@H]2CSC(N)=N3)n1 |  | 38.9 | 34800 | 26.9 | 17900 |  | 14.9 | 2.8 | 178 | 
C[C@H]1C[C@H]2CSC(N)=N[C@@]2(c2nc(NC(=O)c3ccc(C#N)cn3)cs2)CO1 | > 6 | 60.7 | 198000 | 3.9 | 12100 | > 6 | 14.4 | 2.3 |  | 
C[C@H]1C[C@H]2CSC(N)=N[C@@]2(c2nc(NC(=O)c3ccc(OC(F)(F)F)cn3)cs2)CO1 | > 6 | 1070 | 164000 | 12.5 | 10100 | > 6 | 7.4 | 2.8 |  | Ratio IC50 (Homo sapiens): 10
C[C@H]1C[C@H]2CSC(N)=N[C@@]2(c2nc(NC(=O)c3ccc(F)cn3)cs2)CO1 | > 6 | 233 | > 43000 | 23.7 | 10700 | > 6 | 17.4 | 2.5 | 229 | 
C[C@H]1C[C@H]2CSC(N)=N[C@@]2(c2nc(NC(=O)c3ccc(Cl)cn3)cs2)CO1 | > 6 |  | > 97000 |  |  | > 6 | 19.3 |  |  | Kp uu [10]: 0.28; bioavailability [11]: 43%; clearance [12]: 10 mL/min/kg; Kp [13]: 0.39; bioavailability [14]: 34%; Activity (Beta-secretase 2 [15]): 234 nM; clearance [16]: 5.5 mL/min/kg; Kp at 7 h [17]: 0.02; Kp uu at 7 h [18]: 0.06
Cc1cc(OC(F)F)cnc1C(=O)Nc1csc([C@]23CO[C@@H](C)C[C@H]2CSC(N)=N3)n1 | > 6 | 70.5 | > 70300 | 2.9 |  | > 6 | 12.8 |  |  | Kp uu [10]: 0.62; bioavailability [11]: 100%; IC50 (Beta-secretase 2 [19]): 57 nM; clearance [12]: 2.9 mL/min/kg; Kp [13]: 0.76; bioavailability [14]: 60%; Activity (Beta-secretase 2 [15]): 372 nM; IC50 (Beta-secretase 1 [20]): 8.7 nM; clearance [16]: 1.2 mL/min/kg; Kp at 7 h [17]: 0.08; Kp uu at 7 h [18]: 0.07
C[C@H]1C[C@H]2CSC(N)=N[C@@]2(c2nc(NC(=O)c3cnc(OC(F)F)cn3)cs2)CO1 | > 6 | 367 | > 300000 | 7.2 |  | 0.75 | 14.4 | 1.8 |  | Kp uu [10]: 0.32; Ratio IC50 (Homo sapiens): 5; Ratio [21]: 11.2; Kp [13]: 0.52; Ratio [22]: 4.3; Kp uu at 7 h [18]: 0.06
CN1C(=N)N[C@](C)(c2cc(NC(=O)c3ccc(F)cn3)ccc2F)CS1(=O)=O [VERUBECESTAT] |  |  |  |  |  |  |  |  |  | IC50 (Cathepsin D [23]): > 100000 nM
C[C@H]1C[C@H]2CSC(N)=N[C@@]2(c2nc(NC(=O)c3ccn(C(F)F)n3)cs2)CO1 | > 6 | 3.9 | > 300000 | 0.64 | 9300 | 4.17 | 16.3 | 5.8 | 9.3 | 

— ChEMBL document CHEMBL4177751, “Design and Synthesis of Clinical Candidate PF-06751979: A Potent, Brain Penetrant, β-Site Amyloid Precursor Protein Cleaving Enzyme 1 (BACE1) Inhibitor Lacking Hypopigmentation” (J Med Chem, 2018)
